Test results as given in ChEMBL document CHEMBL1134791, “2- and 3-substituted 1,4-naphthoquinone derivatives as subversive substrates of trypanothione reductase and lipoamide dehydrogenase from Trypanosoma cruzi: synthesis and correlation between redox cycling activities and in vitro cytotoxicity” (J Med Chem, 2001).
Each block holds one compound with its values, some of them ahead of it. Active and inactive are the calls of the source. The calls are words filed in the database; no cut-off is given here.

Tests used:
Leishmania donovani = test: In vitro antiparasitic activity against Leishmania donovani was tested by sigmoidal regression analysis; type: functional
How it was run: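 Mouse peritoneal macrophages (female CD1, starch-elicited, harvested 24 h) infected with L. donovani amastigotes (strain MHOM/ET/67/L82, hamster spleen) or T. cruzi Y-strain trypomastigotes (5:1, from MDCK overlay). Infected cells exposed to a 3-fold dilution series in quadruplicate for 5 days (L. donovani) or 3 days (T. cruzi). Giemsa-stained slides scored for % macrophages cleared of amastigotes versus untreated cultures. ED50 by sigmoidal regression.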

[1] = target: T1, Dihydrolipoyl dehydrogenase, mitochondrial (Sus scrofa) (UniProt P09623); test: The second order rate constant of the pig heart LipDH (lipoamide dehydrogenase) catalyzed NADH oxidation.
T1 sequence (whole entry): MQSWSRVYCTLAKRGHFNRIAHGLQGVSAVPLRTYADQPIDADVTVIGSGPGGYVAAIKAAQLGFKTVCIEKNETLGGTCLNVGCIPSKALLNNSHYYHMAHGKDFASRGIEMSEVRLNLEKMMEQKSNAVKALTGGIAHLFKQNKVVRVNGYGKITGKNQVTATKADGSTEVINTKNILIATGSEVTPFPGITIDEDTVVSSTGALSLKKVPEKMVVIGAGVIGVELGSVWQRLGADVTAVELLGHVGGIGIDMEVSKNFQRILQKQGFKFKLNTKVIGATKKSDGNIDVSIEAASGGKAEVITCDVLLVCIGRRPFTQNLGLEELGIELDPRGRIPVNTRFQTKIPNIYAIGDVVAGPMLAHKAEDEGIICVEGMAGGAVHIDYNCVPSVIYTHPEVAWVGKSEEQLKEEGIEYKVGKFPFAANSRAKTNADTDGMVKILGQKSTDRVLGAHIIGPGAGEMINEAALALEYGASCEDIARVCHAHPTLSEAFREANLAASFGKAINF
How it was run: (§1)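 Recombinant T. cruzi LipDH (E. coli, purified) or pig heart LipDH, 0.1–2.5 µg/mL. Buffer was 50 mM potassium phosphate, 1 mM EDTA, pH 7.0, with 100 µM NADH and naphthoquinone at 10 µM–1.2 mM; all assays carried equal DMSO. Run at 31 °C, started with enzyme, NADH decrease followed at 340 nm. Km and Vmax from Lineweaver–Burk plots. At least duplicate.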

[2] = target: T1, Dihydrolipoyl dehydrogenase, mitochondrial (Sus scrofa); test: Ratio of cytochrome c reduction and NADH oxidation by pig heart LipDH (lipoamide dehydrogenase) at 50 uM concentration, in cytochrome c assay
How it was run: (§2)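 T. cruzi or pig heart LipDH in 50 mM potassium phosphate pH 7.0 with 100 µM NADH, 50 µM cytochrome c and 50 µM naphthoquinone at 31 °C. Cytochrome c reduction read at 550 nm; NADH oxidation measured at 340 nm in the same conditions without cytochrome c. One-electron reduction % = cytochrome c rate ÷ (2 × NADH rate). At least duplicate.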

Trypanosoma cruzi [3] = test: Ratio of cytochrome c reduction and NADH oxidation by TcLipDH (Trypanosoma cruzi lipoamide dehydrogenase) at 50 uM concentration, in cytochrome c assay; how it was run: as §2
[4] = tested on: Dihydrolipoyl dehydrogenase (Trypanosoma cruzi); test: The second order rate constant of the TcLipDH (Trypanosoma cruzi lipoamide dehydrogenase) catalyzed NADH oxidation.
Trypanosoma cruzi [5] = test: The second oder rate constant of the TcLipDH (Trypanosoma cruzi lipoamide dehydrogenase) catalyzed NADH oxidation.; how it was run: as §1
Trypanosoma cruzi [6] = test: Vmax is the maximum velocity of the TcLipDH (Trypanosoma cruzi lipoamide dehydrogenase) catalyzed NADH oxidation
How it was run: (§3)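 Recombinant TcLipDH expressed in E. coli, 0.1–2.5 µg/mL. 50 mM potassium phosphate, 1 mM EDTA, pH 7.0, 31 °C, with 100 µM NADH and naphthoquinone varied from 10 µM to 1.2 mM. DMSO was constant in all assays. NADH decrease followed at 340 nm. Km, Vmax and kcat came from Lineweaver-Burk plots, with kcat/Km derived. At least duplicate.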

Trypanosoma cruzi [7] = test: The Michaelis-Menten constant for NADH oxidation by TcLipDH (Trypanosoma cruzi lipoamide dehydrogenase)
Trypanosoma brucei [8] = test: In vitro antiparasitic activity against Trypanosoma brucei was tested by sigmoidal regression analysis at 30 uM; IA is inactive; type: functional, organism-based
How it was run: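 T. b. brucei S427 bloodstream trypomastigotes at 2 × 10⁵/mL in HMI-18 medium, in triplicate, with a 3-fold dilution series starting at 30 µM. Incubated 3 days at 37 °C in 5% CO₂. Pentamidine served as positive control. Viability read by tetrazolium colorimetric assay on day 3. ED50 by sigmoidal regression.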

[9] = target: Trypanothione reductase (Trypanosoma cruzi) (UniProt P28593); test: The second order rate constant of the TcTR (Trypanosoma cruzi trypanothione reductase) catalyzed […].
How it was run: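 Recombinant TcTR (0.6 U) in 20 mM Hepes, 1 mM EDTA, 0.15 M KCl, pH 7.25 at 22 °C, with 200 µM NADPH and naphthoquinone at five concentrations (0–100 µM) in 1% DMSO. NADPH oxidation at 340 nm; intrinsic oxidase rate not subtracted. Km and Vmax from nonlinear Michaelis–Menten fit; kcat and kcat/Km calculated.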

[10] = target: T1, Dihydrolipoyl dehydrogenase, mitochondrial (Sus scrofa); test: Second order rate constant of the pig heart LipDH (lipoamide dehydrogenase) catalyzed NADH oxidation.; how it was run: as §1
Trypanosoma cruzi [11] = test: The second order rate constant of the TcLipDH (Trypanosoma cruzi lipoamide dehydrogenase) catalyzed NADH oxidation.; how it was run: as §3
Trypanosoma brucei [12] = test: In vitro antiparasitic activity against Trypanosoma brucei was tested by sigmoidal regression analysis
[13] = target: Trypanothione reductase (Trypanosoma cruzi) (UniProt P28593); test: Rate of NADPH oxidation by TcTR in presence of 100 uM NQ was determined in comparison to intrinsic oxidase activity
How it was run: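 Quinone reductase activity of recombinant TcTR measured as NADPH oxidation at 340 nm. Buffer was 20 mM Hepes, 1 mM EDTA, 0.15 M KCl, pH 7.25, with 250 µM NADPH at 25 °C. Rate with naphthoquinone (100 µM for line 8, 25 µM for line 9) divided by intrinsic oxidase rate of enzyme plus NADPH alone. Mean of at least two measurements.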

[14] = target: T1, Dihydrolipoyl dehydrogenase, mitochondrial (Sus scrofa); test: Ratio of cytochrome c reduction and NADH oxidation by pig heart LipDH (pig heart lipoamide dehydrogenase) at 50 uM concentration, cytochrome c assay; how it was run: as §2
Trypanosoma cruzi [15] = tested on: Trypanosoma cruzi

Sequence of Trypanothione reductase (Trypanosoma cruzi) (P28593 whole entry, looked up): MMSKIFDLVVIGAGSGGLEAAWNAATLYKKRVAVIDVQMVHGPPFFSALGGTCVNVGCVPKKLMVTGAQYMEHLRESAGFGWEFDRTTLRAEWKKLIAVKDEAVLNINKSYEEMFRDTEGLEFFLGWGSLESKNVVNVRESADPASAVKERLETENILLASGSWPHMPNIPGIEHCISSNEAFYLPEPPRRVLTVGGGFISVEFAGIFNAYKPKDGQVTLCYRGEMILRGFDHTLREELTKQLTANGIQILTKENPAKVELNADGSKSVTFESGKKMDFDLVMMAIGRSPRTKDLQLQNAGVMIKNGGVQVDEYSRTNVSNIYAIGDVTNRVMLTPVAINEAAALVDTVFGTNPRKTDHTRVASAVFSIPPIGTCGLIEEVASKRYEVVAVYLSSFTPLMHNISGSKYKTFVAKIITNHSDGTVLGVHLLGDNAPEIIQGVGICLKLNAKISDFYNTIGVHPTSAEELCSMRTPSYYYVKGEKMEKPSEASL

SMILES: CC1=C(CCC(=O)O)C(=O)c2c(O)cccc2C1=O
ED50 (Leishmania donovani): 72 µM
k cat/Km [1]: 2.4 10e4 M-1 s-1
Reduction [2]: 1.6%
Reduction (Trypanosoma cruzi [3]): 6.6%
k cat/Km [4]: 10.2 10e4 M-1 s-1

SMILES: CC1=CC(=O)c2ccccc2C1=O
Reduction [2]: 8.1%
IA (Trypanosoma brucei [8]): inactive
Reduction (Trypanosoma cruzi [3]): 12.7%
k cat/Km [9]: 1 10e4 M-1 s-1
k cat/Km [10]: 13 10e4 M-1 s-1
Km (Trypanosoma cruzi [7]): 170 µM

SMILES: CC1=CC(=O)c2c(O)cccc2C1=O
k cat/Km [1]: 29 10e4 M-1 s-1
Reduction [2]: 15.4%
k cat/Km (Trypanosoma cruzi [11]): 48 10e4 M-1 s-1
Vmax (Trypanosoma cruzi [6]): 22.9 µM/min/mg
Reduction (Trypanosoma cruzi [3]): 26.1%
Km (Trypanosoma cruzi [7]): 40 µM

SMILES: CC1=C(NCCCN2CCN(CCCN)CC2)C(=O)c2ccccc2C1=O
ED50 (Trypanosoma brucei [12]): > 12.5 µM

SMILES: CC1=C(CCC(=O)NCCCN2CCN(C)CC2)C(=O)c2ccccc2C1=O
ED50 (Leishmania donovani): > 30 µM
k cat/Km [1]: 2.6 10e4 M-1 s-1
Reduction [2]: 0.8%
Reduction (Trypanosoma cruzi [3]): 1.6%
x fold [13]: 7
k cat/Km [4]: 3 10e4 M-1 s-1

Continued, in another order:

k cat/Km [1]: 3.5 10e4 M-1 s-1
k cat/Km (Trypanosoma cruzi [5]): 23 10e4 M-1 s-1
Vmax (Trypanosoma cruzi [6]): 8.24 µM/min/mg
Km (Trypanosoma cruzi [7]): 30 µM
SMILES: CC1=C(CCCNC(=O)OC(C)(C)C)C(=O)c2c(O)cccc2C1=O
ED50 (Leishmania donovani): 10 µM

Reduction [14]: 0.5%
Reduction (Trypanosoma cruzi [3]): 3%
k cat/Km [10]: 3.2 10e4 M-1 s-1
k cat/Km [4]: 6.6 10e4 M-1 s-1
SMILES: CC1=C(CCC(=O)O)C(=O)c2ccccc2C1=O
ED50 (Leishmania donovani): > 30 µM

k cat/Km [1]: 3.4 10e4 M-1 s-1
k cat/Km [4]: 8.4 10e4 M-1 s-1
SMILES: CC1=C(CCCNC(=O)OC(C)(C)C)C(=O)c2ccccc2C1=O
ED50 (Leishmania donovani): 29.4 µM

k cat/Km [9]: 4.4 10e4 M-1 s-1
x fold (Trypanosoma cruzi [15]): 1000 µM
SMILES: CC1=C(CCC(=O)NCCCN2CCN(CCCNC(=O)CCC3=C(C)C(=O)c4ccccc4C3=O)CC2)C(=O)c2ccccc2C1=O
ED50 (Leishmania donovani): > 46 µM
